Experimental data as given in publication PMC11059122 (iScience, 2024).
Like-named read-outs stand apart in the source and are kept apart here.

Key:
recombinant human USP7 = recombinant human USP7 (Homo sapiens, UniProt Q93009); test: In vitro USP7 activity assay; assay type: biochemical
Outline: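 Test compound, 4-fold 10-point series from 2.5 µM top, pre-incubated 30 min at room temperature with 167 pM Sf21-baculovirus-expressed human USP7 in 20 mM HEPES pH 7.3, 150 mM NaCl, 1 mM TCEP, 125 µg/mL BSA, 0.4% DMSO. Ubiquitin-rhodamine added to 160 nM final; reaction 90 min at room temperature, acetic acid stop. Fluorescence 485/520 nm. % inhibition vs DMSO and no-enzyme controls; IC50 from curve fit; triplicate.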

p53 in MM.1S cells = test: Time course of p53 levels in MM.1S cells; assay type: cell-based, human; conditions: for maximum increase of p53 above DMSO-treated cells: time course 2-24 h
Outline: (§1)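 MM.1S cells (RPMI 1640, 10% FBS, 1% L-glutamine) treated with test compound and sampled over a time course. Lysis in RIPA 30 min at 4°C, centrifugal clarification, BCA normalisation, reducing SDS-PAGE and immunoblot for p53 and p21. Chemiluminescent detection, densitometric band quantification; signal relative to DMSO-treated cells, mean ± standard deviation.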

RKO-E6 cells = test: RKO-E6 cell viability; assay type: cell-based, human
[1] = system: p53 levels in MM.1S cells; test: Meso Scale Discovery total p53 assay in MM.1S cells; assay type: cell-based; conditions: Homo sapiens, MM1.S, 4 h, read-out: MM.1S p53 EC50
Outline: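 MM.1S cells plated at 1×10⁶/well overnight, then exposed 4 h to test compound, 4-fold 9-point series spanning 20 µM to 0.0003 µM, or DMSO (0.1% final). Total p53 in whole-cell lysate measured by Meso Scale Discovery immunoassay kit. p53 signal plotted against concentration and fitted for EC50.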

MRC5 cells = test: MRC5 live-cell imaging; assay type: cell-based, human; conditions: 1 μM
Outline: (§2)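 IncuCyte S3 real-time growth, 4× objective: MRC5 (EMEM + 10% FBS, 4,000 cells/well) or MM.1S (RPMI 1640 + 10% FBS, 24,000 cells/well) seeded overnight, then exposed to test compound, idasanutlin or DMSO. Images every 6 h for 120 h from treatment start; growth expressed as phase object confluence.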

MV4-11 tumors = test: MV4-11 cell-line-derived xenograft mouse model; assay type: in vivo; conditions: for tumor growth inhibition: MV4-11 tumors, oral, 24 days
Outline: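 Female CB-17 SCID mice (6-9 wk, 18-23 g) implanted s.c. in right flank with 10×10⁶ MV4-11 cells in PBS/Matrigel 50/50. Oral gavage dosing; tumour and body weight twice weekly. Final-day urine collected at three intervals, diluted 1:50, mouse MIC-1 ELISA (OD450 minus OD570, standard curve). Tumours removed 4 h after last dose, RIPA-homogenised, p53 and p21 by Western blot.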

MM.1S cells [2] = test: MM.1S live-cell imaging; assay type: cell-based, human; conditions: 1 μM, 5 days
Outline: as §2

MM.1S tumors = test: MM.1S cell-line-derived xenograft mouse model; assay type: in vivo
Outline: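 Female CB-17 SCID mice (6-9 wk, 18-23 g) implanted s.c. in right flank with 5×10⁶ MM.1S cells in PBS/Matrigel 50/50. Randomised at mean tumour ~105 mm³; test compound by oral gavage; tumour and body weight measured twice weekly. Final-day urine at three intervals, diluted 1:50, mouse MIC-1 ELISA (OD450 minus OD570, standard curve). Tumours harvested 2 h post last dose, RIPA-homogenised, p53/p21 Western blot.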

MM.1S cells [3] = test: MM.1S cell viability; assay type: cell-based, human
p53 WT cell lines [4] = test: Cellular viability assays of p53 WT cell lines; assay type: cell-based; conditions: read-out: IC50 in cellular viability assays of p53 WT cell lines
p21 in MM.1S cells = test: Time course of p21 levels in MM.1S cells; assay type: cell-based, human; conditions: time course 2-24 h
Outline: as §1

[5] = system: 44 DUBs (DUBprofiler panel); test: DUB selectivity profiling; assay type: biochemical; conditions: 10 μM compound
RKO cells = test: RKO cell viability; assay type: cell-based; conditions: Homo sapiens, 72 h, read-out: RKO IC50
p53 WT cell lines [6] = conditions: read-out: IC50 in cellular viability assays of p53 WT cell lines; cited from earlier work
MCL1 in OCI-AML3 cells = test: MCL1 levels in OCI-AML3 cells; assay type: cell-based, human; conditions: OCI-AML3, 1 μM each, 4 h, Western blot
Outline: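 OCI-AML-3 cells (RPMI 1640 + 20% FBS) exposed to test compound, venetoclax, or both co-dosed; sampled 4 h post treatment. RIPA lysis 30 min at 4°C, centrifugal clarification, BCA protein assay, reducing SDS-PAGE, immunoblot with extended-duration chemiluminescent substrate; bands quantified by densitometry. Mean ± standard deviation.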

[7] = MV4-11 CDX, 4 h post final dose, Western blot
[8] = MM.1S CDX, 2 h post final dose, Western blot

Sequence of recombinant human USP7 (Q93009 whole entry): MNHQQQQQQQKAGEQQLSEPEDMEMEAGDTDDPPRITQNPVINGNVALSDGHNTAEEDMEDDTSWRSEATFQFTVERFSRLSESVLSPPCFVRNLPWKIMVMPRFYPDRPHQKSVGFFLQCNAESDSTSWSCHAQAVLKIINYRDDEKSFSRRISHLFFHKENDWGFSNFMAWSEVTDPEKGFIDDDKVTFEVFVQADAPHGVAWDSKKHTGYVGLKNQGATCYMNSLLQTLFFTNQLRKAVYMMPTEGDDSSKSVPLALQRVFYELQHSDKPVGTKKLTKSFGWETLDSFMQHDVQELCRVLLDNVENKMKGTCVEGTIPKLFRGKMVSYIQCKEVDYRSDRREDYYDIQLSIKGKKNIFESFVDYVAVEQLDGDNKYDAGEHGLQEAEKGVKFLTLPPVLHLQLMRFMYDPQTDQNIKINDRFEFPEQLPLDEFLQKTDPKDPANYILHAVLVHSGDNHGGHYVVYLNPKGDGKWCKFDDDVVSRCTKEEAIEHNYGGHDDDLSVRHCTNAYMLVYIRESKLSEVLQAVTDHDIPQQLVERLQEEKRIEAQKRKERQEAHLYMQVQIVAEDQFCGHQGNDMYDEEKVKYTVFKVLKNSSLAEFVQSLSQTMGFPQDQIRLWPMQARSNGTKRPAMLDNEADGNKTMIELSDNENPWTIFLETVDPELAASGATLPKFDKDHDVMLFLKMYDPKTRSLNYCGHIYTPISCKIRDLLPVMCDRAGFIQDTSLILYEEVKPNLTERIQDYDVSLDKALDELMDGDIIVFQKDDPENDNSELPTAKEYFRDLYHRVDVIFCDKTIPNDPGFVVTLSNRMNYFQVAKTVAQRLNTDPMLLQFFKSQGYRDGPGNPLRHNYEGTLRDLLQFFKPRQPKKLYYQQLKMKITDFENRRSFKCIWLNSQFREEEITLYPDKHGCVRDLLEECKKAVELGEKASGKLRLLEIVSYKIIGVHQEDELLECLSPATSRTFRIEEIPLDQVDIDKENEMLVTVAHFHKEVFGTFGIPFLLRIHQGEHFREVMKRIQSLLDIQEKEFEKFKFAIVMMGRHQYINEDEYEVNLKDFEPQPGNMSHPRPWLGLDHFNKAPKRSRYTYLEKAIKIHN

For `O=C1CCC(=O)N1Cc1cc2nccc(-c3cc(Cl)cc4c3N([C@@H]3CNC5(CCC5)C3)CCC4)c2s1` [FX1-5303, (S)-1-((7-(6-chloro-1-(5-azaspiro[3.4]octan-7-yl)-1,2,3,4-tetrahydroquinolin-8-yl)thieno[3,2-b]pyridin-2-yl)methyl)pyrrolidine-2,5-dione], the IC50 (recombinant human USP7) was 0.29 nM, the “time of peak p53 levels after treatment” value (p53 in MM.1S cells) was 2 to 6 h and the “p53 elevation after 24h of treatment” value (p53 in MM.1S cells) was “returns nearly to basal levels”. For the same compound, the “maximum increase of p53 above DMSO-treated cells” value (p53 in MM.1S cells) was “approximately 3 fold”, the “shift of IC50 in RKO-E6 cells relative to the parental RKO cell line” value (RKO-E6 cells) was “essentially unchanged” and the EC50 [1] was 5.6 nM. The “increase in cell confluency over the 5-day time course” value (MRC5 cells) was “increased monotonically”, the “p21 levels in tumors vs untreated mice” value (MV4-11 tumors; [7]) was “significantly higher” and the “p53 levels in tumors” value (MV4-11 tumors; [7]) was “elevated”. For the same compound, the MIC-1 in urine (MV4-11 tumors; MV4-11 CDX, day 24, three time periods, ELISA) was “elevated levels”, the tumor growth inhibition (MV4-11 tumors; 30 mg/kg twice daily) was 68% and the tumor growth inhibition (MV4-11 tumors; 40 mg/kg twice daily) was 72%. The “growth of the MM.1S cancer cell line” value (MM.1S cells [2]) was “fully inhibited growth”, the “p21 levels in tumors vs untreated mice” value (MM.1S tumors; [8]) was “significantly higher” and the “p53 levels in tumors” value (MM.1S tumors; [8]) was “elevated”. The MIC-1 in urine (MM.1S tumors; MM.1S CDX, day 24, three time periods, ELISA) was “elevated levels”, the tolerability (MM.1S tumors; MM.1S and MV4-11 CDX mouse models, oral dosing) was “generally well-tolerated” and the tumor growth inhibition (MM.1S tumors; MM.1S tumors, 30 mg/kg twice daily, oral, 24 days) was 95%. For the same compound, the IC50 (MM.1S cells [3]; Homo sapiens, MM1.S, 72 h, read-out: MM.1S viability IC50) was 15 nM, the IC50 (p53 WT cell lines [4]) was under 50 nM and the “maximum increase of p21 above DMSO-treated cells” value (p21 in MM.1S cells) was about 6 fold. For the same compound, the “inhibition in a panel of 44 DUBs” value [5] was “only USP7 was inhibited” and the IC50 (RKO cells) was 3400 nM.
For `COc1cc(C(=O)O)ccc1NC(=O)[C@@H]1N[C@@H](CC(C)(C)C)[C@](C#N)(c2ccc(Cl)cc2F)[C@H]1c1cccc(Cl)c1F` [Idasanutlin, reference compound], the “p53 elevation after 24h of treatment” value (p53 in MM.1S cells) was “approximately 14 fold”, the “maximum increase of p53 above DMSO-treated cells” value (p53 in MM.1S cells) was “approximately 20 fold” and the “shift of IC50 in RKO-E6 cells relative to the parental RKO cell line” value (RKO-E6 cells) was “over 50 fold”. For the same compound, the “increase in cell confluency over the 5-day time course” value (MRC5 cells) was “less than 10%”, the “growth of the MM.1S cancer cell line” value (MM.1S cells [2]) was “fully inhibited growth” and the “inhibition of MM1.S cell viability compared with FX1-5303” value (MM.1S cells [3]; three days, CTG) was “equipotently”. The “maximum increase of p21 above DMSO-treated cells” value (p21 in MM.1S cells) was about 80 fold and the IC50 (RKO cells) was 170 nM.
In the case of `CC(=O)c1cc([N+](=O)[O-])c(Sc2ccc(F)cc2F)s1` [P22077], the IC50 (p53 WT cell lines [6]) is listed as over 1000 nM.
In the case of `CC1(C)CCC(CN2CCN(c3ccc(C(=O)NS(=O)(=O)c4ccc(NCC5CCOCC5)c([N+](=O)[O-])c4)c(Oc4cnc5[nH]ccc5c4)c3)CC2)=C(c2ccc(Cl)cc2)C1` [Venetoclax], the “effect on MCL1 levels” value (MCL1 in OCI-AML3 cells) is reported as “increase in MCL1 levels”.
